A short description of data set [1]: Half life in rat at 67.1 umol/kg, po. Type of data set: ADME, organism-based. Particulars: in vivo.
A further data set addresses Histone deacetylase 1 (Homo sapiens, UniProt Q13547). Briefly: Inhibition of human HDAC1 expressed in Hi5 cells. Details: species or system BTI-TN-5B1-4. In a few lines: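 C-terminally FLAG-tagged HDAC1 purified on anti-FLAG M2 agarose. Development 30 min at ambient temperature, fluorescence read at ex 360/em 465 nm. IC50 taken from dose–response curves.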
The next data set has as its system HCT-116. Briefly: Antiproliferative activity against human HCT116 cells after 72 hrs. Type of data set: functional, cell-based. Particulars: HCT-116, 72 h. In a few lines: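 HCT116 cells seeded at 1 × 10³ cells/well and left to adhere overnight, then exposed to inhibitors for 72 h. MTS tetrazolium dye added and incubated a further 3 h, with absorbance read at 490 nm.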

The nature of data set [2]: Solubility at pH 7.4. Type of data set: physicochemical. Particulars: buffer.
A short description of data set [3]: Lipophilicity, log D at pH 7.4. Type of data set: physicochemical. Particulars: buffer.
Data set [4] is described as follows: Clearance in rat at 5 umol/kg, iv. Type of data set: ADME, organism-based. Particulars: in vivo.
A short description of data set [5]: Half life in rat at 5 umol/kg, iv. Type of data set: ADME, organism-based. Particulars: in vivo.
A short description of data set [6]: Volume of distribution at steady state in rat at 5 umol/kg, iv. Type of data set: ADME, organism-based. Particulars: in vivo, read-out: Vdss.
In data set [7] the target is Voltage-gated inwardly rectifying potassium channel KCNH2 (Homo sapiens, UniProt Q12809). Briefly: Inhibition of human ERG channel.
Data set [8] in a line: Half life in rat at 55.6 umol/kg, po. Particulars: in vivo. Type of data set: ADME, organism-based.
Data set [9] can be described thus: Half life in rat at 56.4 umol/kg, po. Particulars: in vivo. Type of data set: ADME, organism-based.
The nature of data set [10]: Half life in rat at 55 umol/kg, po. Type of data set: ADME, organism-based. Particulars: in vivo.
Data set [11] can be described thus: Clearance in rat at 2.5 umol/kg, iv. Type of data set: ADME, organism-based. Particulars: in vivo.
Data set [12] is described as follows: Half life in rat at 2.5 umol/kg, iv. Type of data set: ADME, organism-based. Particulars: in vivo.
Data set [13] can be described thus: Volume of distribution at steady state in rat at 2.5 umol/kg, iv. Type of data set: ADME, organism-based. Particulars: in vivo, read-out: Vdss.
Data set [14] is described as follows: Half life in rat at 63.6 umol/kg, po. Type of data set: ADME, organism-based. Particulars: in vivo.
Data set [15] is described as follows: Half life in rat at 56.7 umol/kg, po. Type of data set: ADME, organism-based. Particulars: in vivo.
The nature of data set [16]: Half life in rat at 10 umol/kg, po. Particulars: in vivo. Type of data set: ADME, organism-based.
A short description of data set [17]: Half life in rat at 65.2 umol/kg, po. Type of data set: ADME, organism-based. Particulars: in vivo.
Data set [18] can be described thus: Half life in mouse at 65.2 umol/kg, po. Type of data set: ADME, organism-based. Particulars: in vivo.
A short description of data set [19]: Clearance in Beagle dog at 0.8 umol/kg, iv. Particulars: in vivo. Type of data set: ADME, organism-based, Canis lupus familiaris.
A short description of data set [20]: Volume of distribution at steady state in Beagle dog at 0.8 umol/kg, iv. Type of data set: ADME, organism-based, Canis lupus familiaris. Particulars: in vivo, read-out: Vdss.
A short description of data set [21]: Half life in Beagle dog at 0.8 umol/kg, iv. Type of data set: ADME, organism-based, Canis lupus familiaris. Particulars: in vivo.
The nature of data set [22]: Half life in Beagle dog at 3 umol/kg, po. Type of data set: ADME, organism-based, Canis lupus familiaris. Particulars: in vivo.
Data set [23] is described as follows: Bioavailability in Beagle dog at 3 umol/kg, po. Type of data set: ADME, organism-based, Canis lupus familiaris. Particulars: in vivo.
For data set [24], the system named is Plasma. The experiment in a line: Fraction unbound to rat plasma protein in mouse. Type of data set: ADME, cell-free.
The subject of data set [25] is Plasma. Briefly: Fraction unbound to rat plasma protein in rat. Type of data set: ADME, cell-free.
Data set [26] has as its system Plasma. Briefly: Fraction unbound to […]. Type of data set: ADME, cell-free, Canis lupus familiaris.

In brackets after ≈: the same amount, converted by molar mass. Where only a bound is given, the exact number is not on record here.

The text below walks through data of ChEMBL document CHEMBL1144843, “Design and campaign synthesis of pyridine-based histone deacetylase inhibitors” (Bioorg Med Chem Lett, 2008).

Sequence of Histone deacetylase 1 (Q13547 whole entry): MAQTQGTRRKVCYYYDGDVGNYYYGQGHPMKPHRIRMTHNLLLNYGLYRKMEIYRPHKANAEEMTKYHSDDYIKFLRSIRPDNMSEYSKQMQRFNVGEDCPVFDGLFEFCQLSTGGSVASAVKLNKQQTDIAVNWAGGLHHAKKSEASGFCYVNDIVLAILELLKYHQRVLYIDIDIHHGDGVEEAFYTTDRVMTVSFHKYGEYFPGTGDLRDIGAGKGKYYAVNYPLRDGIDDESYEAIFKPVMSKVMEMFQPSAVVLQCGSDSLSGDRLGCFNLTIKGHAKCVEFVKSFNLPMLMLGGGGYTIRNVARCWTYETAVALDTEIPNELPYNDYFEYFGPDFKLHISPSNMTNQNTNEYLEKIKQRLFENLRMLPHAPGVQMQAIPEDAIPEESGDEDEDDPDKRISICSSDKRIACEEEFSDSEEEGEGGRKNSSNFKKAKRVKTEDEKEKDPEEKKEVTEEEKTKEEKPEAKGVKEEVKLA
Sequence of Voltage-gated inwardly rectifying potassium channel KCNH2 (Q12809 whole entry): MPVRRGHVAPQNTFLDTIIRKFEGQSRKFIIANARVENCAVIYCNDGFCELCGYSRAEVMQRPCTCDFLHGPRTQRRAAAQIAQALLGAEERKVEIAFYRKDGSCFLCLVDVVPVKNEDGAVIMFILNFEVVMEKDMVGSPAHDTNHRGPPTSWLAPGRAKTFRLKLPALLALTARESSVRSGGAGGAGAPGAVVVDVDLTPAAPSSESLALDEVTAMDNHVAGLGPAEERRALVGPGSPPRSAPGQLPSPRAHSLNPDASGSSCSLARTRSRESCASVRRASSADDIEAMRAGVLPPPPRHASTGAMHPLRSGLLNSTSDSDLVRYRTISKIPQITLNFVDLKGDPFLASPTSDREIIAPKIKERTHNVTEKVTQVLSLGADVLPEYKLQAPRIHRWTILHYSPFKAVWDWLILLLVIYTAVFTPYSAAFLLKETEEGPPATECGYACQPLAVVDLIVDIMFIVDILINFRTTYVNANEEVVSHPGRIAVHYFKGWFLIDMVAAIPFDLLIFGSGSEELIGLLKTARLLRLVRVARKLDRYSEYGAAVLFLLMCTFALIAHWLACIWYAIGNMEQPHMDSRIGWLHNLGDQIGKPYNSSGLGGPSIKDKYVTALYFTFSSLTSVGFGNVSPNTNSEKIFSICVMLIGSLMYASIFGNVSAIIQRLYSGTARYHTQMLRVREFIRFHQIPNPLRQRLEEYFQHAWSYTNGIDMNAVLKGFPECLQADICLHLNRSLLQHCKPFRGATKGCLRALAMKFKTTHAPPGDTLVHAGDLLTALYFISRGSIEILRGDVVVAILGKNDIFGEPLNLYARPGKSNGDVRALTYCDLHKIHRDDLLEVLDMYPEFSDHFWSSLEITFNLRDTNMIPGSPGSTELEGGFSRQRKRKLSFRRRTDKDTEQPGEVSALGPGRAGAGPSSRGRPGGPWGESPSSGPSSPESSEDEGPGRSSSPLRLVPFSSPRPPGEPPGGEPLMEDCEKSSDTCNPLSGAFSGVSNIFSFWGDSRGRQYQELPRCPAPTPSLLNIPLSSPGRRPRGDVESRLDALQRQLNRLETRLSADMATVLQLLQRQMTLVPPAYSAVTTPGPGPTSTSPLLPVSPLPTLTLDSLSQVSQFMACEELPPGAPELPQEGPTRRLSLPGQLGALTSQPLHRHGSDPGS

The half-life is the time in which the quantity being followed falls by half. As a reminder, the IC50 is the concentration that gives 50% inhibition. A low value points to inhibition by little substance. Usually solubility stands for the dissolved amount per volume that the medium holds. A high value points to much dissolved substance. The logD is lipophilicity at a set pH, counting ionised and neutral species. The low end stands for lower lipophilicity, the high end for higher lipophilicity. Broadly, the clearance is the rate of elimination divided by the concentration. A low value points to inefficient removal. Turning to `Cc1cc(CN2CCC2)cnc1-c1ccc(C(=O)Nc2ccccc2N)cc1`, the half-life in data set [1] is 5.5 h; in data set [5] it was 3 h. The values for the half-maximal inhibitory concentration (IC50) at Histone deacetylase 1 and with HCT-116 were 21.4 nM and 309 nM, respectively. Besides, the solubility in [2] turned out to be 2240 µM (≈ 834 µg/mL). In data set [3], this compound showed a logD of 1.18. In data set [4], the clearance was 30.2 mL/min/kg. Besides, the Vd in [6] turned out to be 6.9 L/kg.
With `CC(C)N1CCN(Cc2cnc(-c3ccc(C(=O)Nc4ccccc4N)cc3)c(F)c2)CC1`, the IC50 is 33.1 nM against Histone deacetylase 1, 646 nM in the data set with HCT-116 and more than 31600 nM in data set [7]. For the same compound, in data set [2], the solubility was more than 2160 µM. The same compound yielded a logD in [3] of 1.6.
The corresponding values for `CC(C)N1CCN(Cc2cnc(-c3ccc(C(=O)Nc4ccccc4N)cc3)c(Cl)c2)CC1` are 13.2 nM, 309 nM, 7080 nM, more than 1490 µM and 1.68.
On to `CCN1CCN(Cc2cnc(-c3ccc(C(=O)Nc4ccccc4N)cc3)c(Cl)c2)CC1`, for which the half-life in data set [8] was 4.4 h. Also, the IC50 against Histone deacetylase 1 was 16.2 nM; in the data set on HCT-116 it was 339 nM; in data set [7], 8320 nM. Further, in data set [3], the log distribution coefficient (logD) stood at 1.81.
`Cc1cc(CN2CCN(C(C)C)CC2)cnc1-c1ccc(C(=O)Nc2ccccc2N)cc1` gave a half-life in data set [9] of 3.4 h. The same compound showed a 50% inhibitory concentration (IC50) in the data set with HCT-116 of 240 nM. The same compound came in with a solubility in data set [2] of more than 2620 µM. The compound also registered a logD in [3] of 1.44.
For `CC(C)N1CCN(Cc2cnc(-c3ccc(C(=O)Nc4ccccc4N)cc3)c(C#N)c2)CC1`, the half-life in [10] is 4.3 h; in [12], 2 h. The figures for the half-inhibitory concentration (IC50) (against Histone deacetylase 1; in the data set on HCT-116; in data set [7]) were 10.5 nM, 141 nM and 19100 nM, respectively. The compound further displayed a solubility in data set [2] of 1380 µM (≈ 630 µg/mL). The compound further had a pH-dependent lipophilicity (logD) in data set [3] of 1.28. The compound also registered a clearance in data set [11] of 44 mL/min/kg. Moreover, in [13], the Vd was 5.1 L/kg.
Take `Nc1ccccc1NC(=O)c1ccc(-c2ncc(CN3CCC3)cc2Cl)cc1`: the half-life in data set [14] is 5.2 h. The figures for the IC50 (on Histone deacetylase 1; in the data set on HCT-116; in [7]) were 18.6 nM, 302 nM and 22400 nM, respectively. The same compound had a solubility in data set [2] of 1340 µM (≈ 526 µg/mL).
For the compound `CCN1CCN(Cc2cnc(-c3ccc(C(=O)Nc4ccccc4N)cc3)c(C#N)c2)CC1`, the results for the half-life in data set [15] and in [12] were 3.2 h and 1.1 h, respectively. Also, the half-maximal inhibitory concentration (IC50) against Histone deacetylase 1 is 9.77 nM; in the data set on HCT-116, 138 nM; in data set [7] it was more than 25100 nM. In data set [2], this compound gave a solubility of more than 1940 µM. This compound had a logD in data set [3] of 1.14. Further, the clearance in data set [11] came out at 47.5 mL/min/kg. Moreover, the Vd in data set [13] stood at 3.6 L/kg.
In the case of `CCN1CCN(Cc2cnc(-c3ccc(C(=O)Nc4ccccc4N)cc3)c(F)c2)CC1`, the 50% inhibitory concentration (IC50) was 38 nM on Histone deacetylase 1, 437 nM with HCT-116 and more than 31600 nM in data set [7]. For the same compound, the solubility in [2] was more than 2420 µM.
Regarding `N#Cc1cccnc1-c1ccc(C(=O)Nc2ccccc2N)cc1`, the values for the IC50 (against Histone deacetylase 1; in the data set on HCT-116; in [7]) were 12.3 nM, 288 nM and more than 31600 nM, respectively. Moreover, the solubility in data set [2] was 35 µM (≈ 11 µg/mL). The compound further showed a log distribution coefficient (logD) in data set [3] of 1.58. Further, in data set [4], the clearance came to 56.1 mL/min/kg. The Vd in [6] is 1 L/kg.
For the compound `Nc1ccccc1NC(=O)c1ccc(-c2ncc(CN3CCC3)cc2F)cc1`, the values for the half-life in data set [16] and in data set [5] were 5.4 h and 3.6 h, respectively. Moreover, the results for the half-maximal inhibitory concentration (IC50) (at Histone deacetylase 1; in the data set on HCT-116; in data set [7]) were 50.1 nM, 372 nM and more than 25100 nM, respectively. The compound also returned a solubility in data set [2] of 841 µM (≈ 317 µg/mL). This compound returned a pH-dependent lipophilicity (logD) in [3] of 1.69. In data set [4], this compound yielded a clearance of 34 mL/min/kg. The Vd in [6] came out at 6.3 L/kg.
Consider `CCN1CCN(Cc2cnc(-c3ccc(C(=O)Nc4ccccc4N)cc3)c(C)c2)CC1`, for which the figures for the IC50 (at Histone deacetylase 1; in the data set on HCT-116; in data set [7]) were 18.6 nM, 229 nM and more than 25100 nM, respectively. In data set [2], this compound came in with a solubility of more than 2350 µM. Also, in data set [3], the log distribution coefficient (logD) is 1.2.
The term bioavailability denotes dose-corrected exposure relative to a reference, in per cent. Read a low bioavailability as poor availability. On to `N#Cc1cc(CN2CCC2)cnc1-c1ccc(C(=O)Nc2ccccc2N)cc1`, for which the half-life was 5.5 h in data set [17]; 3 h in data set [18]; 1.9 h in data set [21]; 2.1 h in data set [22]; 3.8 h in [5]. The clearance in data set [19] came to 30 mL/min/kg; in [4], 19.6 mL/min/kg. Moreover, the Vd in [20] came to 2.32 L/kg; in [6], 5.4 L/kg. This compound registered a bioavailability in data set [23] of 13%. Further, the fu with Plasma [24] turned out to be 54%; in the data set with Plasma [25] it was 53%; in the data set with Plasma [26] it was 48%. Moreover, the concentration for half-maximal inhibition (IC50) was 9.77 nM on Histone deacetylase 1, 138 nM in the data set on HCT-116 and more than 25100 nM in data set [7]. Moreover, the solubility in data set [2] was 746 µM (≈ 286 µg/mL). This compound showed a logD in [3] of 1.22.
